The values below come from ChEMBL document CHEMBL4765328 (Eur J Med Chem, 2020).

pIC50: −log10 of the molar value.

One test relates to HT-29. The experiment in a line: Antiproliferative activity against human HT-29 cells assessed as inhibition of cell growth. It is filed as functional, cell-based. Summed up: (§1)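 Growth inhibition of cancer cell lines read from dose-response curves; IC50 as mean ± SEM of at least three independent experiments.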
`COc1cc(C(=O)c2c(N)oc3c(OC)cccc23)cc(OC)c1OC`: the pIC50 (usually the negative decadic logarithm of the IC50, by convention in mol/L) is 6.32.

Take `COc1cc(C(=O)c2c(N)oc3cc(O)ccc23)cc(OC)c1OC`: the pIC50 was 5.47.

For `COc1cc(C(=O)c2c(N)oc3cc(OCc4ccccc4)ccc23)cc(OC)c1OC`, the pIC50 was 5.06.

As to `COc1cc(C(=O)c2c(N)oc3ccccc23)cc(OC)c1OC`, the pIC50 is 6.23.

As for `COc1cc(C(=O)c2c(N)oc3cc(F)ccc23)cc(OC)c1OC`, the pIC50 was 6.17.

With `COc1ccc2c(N)c(C(=O)c3cc(OC)c(OC)c(OC)c3)oc2c1`, the pIC50 is 6.10.

With `COc1cc(C(=O)c2c(N)oc3cccc(OC)c23)cc(OC)c1OC`, the pIC50 is 5.19.

Consider `COc1cc(C(=O)c2c(N)oc3ccc(N)cc23)cc(OC)c1OC`, for which the negative logarithm of the IC50 (pIC50) was 6.10.

System in another test: not listed separately
The experiment in a line: Antitumor activity mouse E0771 cells implanted in C57BL/6 mouse assessed as reduction tumor growth at 30 mg/kg, ip administered every other day relative to control. Further details: scale not given: the % may be the effect or the level left. It is filed as functional, EO771. Summed up:
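Female C57BL/6 mice, seven weeks old, injected orthotopically into the mammary fat pad with 4 × 10^5 E0771 cells. Palpable tumours randomised into groups, dosed intraperitoneally every other day in DMSO vehicle, 100 µL final volume; vehicle-only controls. Caliper volume V=(D×d²)/2, tumour weight taken at end; n=5 mice/group; body weight monitored; two-way ANOVA with Bonferroni.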
For `COc1ccc(/C=C\c2cc(OC)c(OC)c(OC)c2)cc1OP(=O)([O-])[O-].[Na+].[Na+]` [FOSBRETABULIN DISODIUM], the Activity is recorded as 26.5%.

The next test deals with Daoy. As to the kind of experiment: Antiproliferative activity against human Daoy cells assessed as inhibition of cell growth. It is filed as functional, cell-based. Summed up:
(§2)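 Compounds from 10 mM DMSO stocks; final DMSO ≤0.25%. Growth inhibition of cancer cell lines read from dose-response curves; IC50 as mean ± SEM of at least three independent experiments.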
In the case of `COc1cc(C(=O)c2c(N)oc3c(OC)cccc23)cc(OC)c1OC`, the negative logarithm of the IC50 (pIC50) is 6.46.

As to `COc1cc(C(=O)c2c(N)oc3cc(O)ccc23)cc(OC)c1OC`, the pIC50 was 6.37.

On to `COc1cc(C(=O)c2c(N)oc3cc(OCc4ccccc4)ccc23)cc(OC)c1OC`, for which the pIC50 is less than 5.00.

Consider `COc1cc(C(=O)c2c(N)oc3ccccc23)cc(OC)c1OC`, for which the pIC50 is 6.43.

Turning to `COc1cc(C(=O)c2c(N)oc3cc(F)ccc23)cc(OC)c1OC`, the pIC50 was 6.07.

For the molecule `COc1ccc2c(N)c(C(=O)c3cc(OC)c(OC)c(OC)c3)oc2c1`, the pIC50 was 8.30.

With `COc1cc(C(=O)c2c(N)oc3cccc(OC)c23)cc(OC)c1OC`, the pIC50 is 5.40.

Take `COc1cc(C(=O)c2c(N)oc3ccc(N)cc23)cc(OC)c1OC`: the pIC50 is 6.31.

The test system of a further test is HL-60. As to the kind of experiment: Antiproliferative activity against human HL-60 cells assessed as inhibition of cell growth. It is filed as functional, cell-based. Summed up: as §1
`COc1cc(C(=O)c2c(N)oc3c(OC)cccc23)cc(OC)c1OC`: the negative-log IC50 (pIC50) was 6.63.

Take `COc1cc(C(=O)c2c(N)oc3cc(O)ccc23)cc(OC)c1OC`: the pIC50 is 6.55.

For `COc1cc(C(=O)c2c(N)oc3cc(OCc4ccccc4)ccc23)cc(OC)c1OC`, the pIC50 was 5.15.

For the molecule `COc1cc(C(=O)c2c(N)oc3ccccc23)cc(OC)c1OC`, the pIC50 is 6.47.

`COc1cc(C(=O)c2c(N)oc3cc(F)ccc23)cc(OC)c1OC`: the pIC50 is 6.38.

`COc1ccc2c(N)c(C(=O)c3cc(OC)c(OC)c(OC)c3)oc2c1`: the pIC50 is 8.46.

For `COc1cc(C(=O)c2c(N)oc3cccc(OC)c23)cc(OC)c1OC`, the pIC50 is 5.31.

As to `COc1cc(C(=O)c2c(N)oc3ccc(N)cc23)cc(OC)c1OC`, the pIC50 is 6.38.

The next test relates to Jurkat. As to the kind of experiment: Antiproliferative activity against human Jurkat cells assessed as inhibition of cell growth. It is filed as functional, cell-based. Summed up:
as §2
Consider `COc1cc(C(=O)c2c(N)oc3c(OC)cccc23)cc(OC)c1OC`, for which the pIC50 is 6.48.

On to `COc1cc(C(=O)c2c(N)oc3cc(O)ccc23)cc(OC)c1OC`, for which the pIC50 was 6.52.

Take `COc1cc(C(=O)c2c(N)oc3cc(OCc4ccccc4)ccc23)cc(OC)c1OC`: the pIC50 was 5.36.

`COc1cc(C(=O)c2c(N)oc3ccccc23)cc(OC)c1OC`: the pIC50 was 6.41.

In the case of `COc1cc(C(=O)c2c(N)oc3cc(F)ccc23)cc(OC)c1OC`, the pIC50 is 6.52.

In the case of `COc1ccc2c(N)c(C(=O)c3cc(OC)c(OC)c(OC)c3)oc2c1`, the pIC50 is 8.51.

Regarding `COc1cc(C(=O)c2c(N)oc3cccc(OC)c23)cc(OC)c1OC`, the pIC50 was 5.56.

`COc1cc(C(=O)c2c(N)oc3ccc(N)cc23)cc(OC)c1OC`: the pIC50 was 6.40.

The next test has as its system SEM cells. As to the kind of experiment: Antiproliferative activity against human SEM cells assessed as inhibition of cell growth. It is filed as functional, cell-based. An outline of the steps:
as §2
As to `COc1cc(C(=O)c2c(N)oc3c(OC)cccc23)cc(OC)c1OC`, the pIC50 is 6.55.

Turning to `COc1cc(C(=O)c2c(N)oc3cc(O)ccc23)cc(OC)c1OC`, the pIC50 was 6.43.

Regarding `COc1cc(C(=O)c2c(N)oc3cc(OCc4ccccc4)ccc23)cc(OC)c1OC`, the pIC50 was 5.43.

For `COc1cc(C(=O)c2c(N)oc3ccccc23)cc(OC)c1OC`, the pIC50 was 6.60.

Consider `COc1cc(C(=O)c2c(N)oc3cc(F)ccc23)cc(OC)c1OC`, for which the pIC50 was 6.48.

For the molecule `COc1ccc2c(N)c(C(=O)c3cc(OC)c(OC)c(OC)c3)oc2c1`, the pIC50 is 8.44.

Take `COc1cc(C(=O)c2c(N)oc3cccc(OC)c23)cc(OC)c1OC`: the pIC50 was 5.34.

`COc1cc(C(=O)c2c(N)oc3ccc(N)cc23)cc(OC)c1OC`: the pIC50 is 6.59.

The next test concerns HeLa. The experiment in a line: Antiproliferative activity against human HeLa cells assessed as inhibition of cell growth. It is filed as functional, cell-based. Summed up: as §1
Consider `COc1cc(C(=O)c2c(N)oc3c(OC)cccc23)cc(OC)c1OC`, for which the pIC50 is 6.30.

As for `COc1cc(C(=O)c2c(N)oc3cc(O)ccc23)cc(OC)c1OC`, the pIC50 is 6.23.

Consider `COc1cc(C(=O)c2c(N)oc3cc(OCc4ccccc4)ccc23)cc(OC)c1OC`, for which the pIC50 is 5.01.

Consider `COc1cc(C(=O)c2c(N)oc3ccccc23)cc(OC)c1OC`, for which the pIC50 was 6.38.

For the molecule `COc1cc(C(=O)c2c(N)oc3cc(F)ccc23)cc(OC)c1OC`, the pIC50 was 6.23.

As for `COc1ccc2c(N)c(C(=O)c3cc(OC)c(OC)c(OC)c3)oc2c1`, the negative-log IC50 (pIC50) was 8.21.

For the molecule `COc1cc(C(=O)c2c(N)oc3cccc(OC)c23)cc(OC)c1OC`, the pIC50 is 5.28.

With `COc1cc(C(=O)c2c(N)oc3ccc(N)cc23)cc(OC)c1OC`, the pIC50 is 6.20.
